Source: ChEMBL document CHEMBL1255484, “In vitro activity of ACH-702, a new isothiazoloquinolone, against Nocardia brasiliensis compared with econazole and the carbapenems imipenem and meropenem alone or in combination with clavulanic acid” (Antimicrob Agents Chemother, 2010)
Values after ≈ are worked out from the molar mass of the structure shown.

Assays:
Nocardia brasiliensis [1] = assay: Antibacterial activity against Nocardia brasiliensis isolated from actinomycetoma patient by broth dilution method; type: functional
Method in brief: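 CLSI M24-A broth microdilution on 30 N. brasiliensis isolates from human actinomycetoma, including HUJEG-1, identified biochemically and by 16S rRNA gene fragment sequencing. Ground colonies were suspended to 0.5 McFarland in cation-adjusted Mueller-Hinton broth, giving 1 × 10^4 to 5 × 10^4 CFU per well, and added to serial drug dilutions. Incubation was 3 days at 35°C. MIC is the lowest concentration giving total growth inhibition; MIC50/MIC90 are reported.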

Mus musculus = assay: Plasma concentration in mouse at 3.3 mg/kg, po; type: ADME, organism-based; design: dose 3.3 mg/kg, route oral; details: in vivo
[2] = Tmax in mouse plasma at 3.3 mg/kg, po; type: ADME, organism-based; design: dose 3.3 mg/kg, route oral
Nocardia brasiliensis [3] = assay: Antibacterial activity against Nocardia brasiliensis isolated from actinomycetoma patient by broth dilution method in presence of clavulanic acid; type: functional
Method in brief: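 Same CLSI M24-A broth microdilution: 30 human actinomycetoma N. brasiliensis isolates, cation-adjusted Mueller-Hinton broth, inoculum 1 × 10^4 to 5 × 10^4 CFU per well, 3 days at 35°C. Clavulanic acid at 0.25 μg/ml was added with each carbapenem dilution. Drug-free growth well; E. coli ATCC 25922 and S. aureus ATCC 29213 as external controls. MIC is total growth inhibition.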

| SMILES | MIC50 (Nocardia brasiliensis [1]) [µg/mL] | MIC90 (Nocardia brasiliensis [1]) [µg/mL] | Cp (Mus musculus) [ng/mL] | Tmax [2] [h] | MIC50 (Nocardia brasiliensis [3]) [µg/mL] | MIC90 (Nocardia brasiliensis [3]) [µg/mL] |
| --- | --- | --- | --- | --- | --- | --- |
| COc1c(N2CC[C@@H](C(C)(C)N)C2)c(F)cc2c(=O)c3c(=O)[nH]sc3n(C3CC3)c12 | 0.125 (≈ 0.289 µM) | 0.5 (≈ 1.16 µM) | – | – | – | – |
| Clc1ccc(COC(Cn2ccnc2)c2ccc(Cl)cc2Cl)cc1 (centres undefined) [ECONAZOLE] | 2 (≈ 5.24 µM) | 4 (≈ 10.5 µM) | 230 | 1 | – | – |
| C[C@@H](O)[C@H]1C(=O)N2C(C(=O)O)=C(SCCNC=N)C[C@H]12 [IMIPENEM ANHYDROUS] | 64 (≈ 214 µM) | > 64 | – | – | 64 | > 64 |
| C[C@@H](O)[C@H]1C(=O)N2C(C(=O)O)=C(S[C@@H]3CN[C@H](C(=O)N(C)C)C3)[C@H](C)[C@H]12 [MEROPENEM] | 2 (≈ 5.22 µM) | 8 (≈ 20.9 µM) | – | – | 2 | 8 |
